Data: ChEMBL document CHEMBL2413057, “Synthesis and in vitro evaluation of new ethyl and methyl quinoxaline-7-carboxylate 1,4-di-N-oxide against Entamoeba histolytica” (Bioorg Med Chem, 2013)

Columns and labels:
Entamoeba histolytica = experiment: Antiamoebic activity against trophozoite stage of Entamoeba histolytica HM-1:IMSS assessed as growth inhibition after 48 hrs by microdilution method; type: functional, organism-based
Outline: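 Axenic log-phase HM1:IMSS trophozoites grown in BI-S-33 medium with 20% calf serum, viability counted by trypan blue, seeded at 10⁵/mL (100 µL per well). Compounds dissolved in 0.1% DMSO, two-fold serial dilutions in medium. Incubated 37 °C, 48 h, then WST-1 added for 4 h at 37 °C, OD 490 nm. IC50 by linear regression of % inhibition versus concentration, duplicate, mean ± SD.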

[1] = Selectivity index, ratio of IC50 for african green monkey Vero cells to IC50 for trophozoite stage of Entamoeba histolytica HM-1:IMSS
Outline: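 Computed as VERO toxicity IC50 divided by the E. histolytica IC50, where each IC50 is the concentration that kills 50% of the respective cells.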

Vero = experiment: Cytotoxicity against african green monkey Vero cells assessed as cell viability after 48 hrs by WST-1 assay; type: cell-based; settings: Chlorocebus sabaeus
Outline: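 VERO cells in MEM with 0.1 mM nonessential amino acids, 1 mM pyruvate and 10% FBS, 37 °C, 5% CO₂. Plated at 10⁴ cells/well, 24 h before dosing. Compounds diluted in complete medium to 0.1–100 µM, 48 h exposure against an untreated control. WST-1 added for 4 h at 37 °C. Quadruplicate, repeated twice, mean ± SD, ANOVA.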

[2] = Entamoeba histolytica, HM-1:IMSS, 48 h, read-out: IC50

Compound	IC50 (Entamoeba histolytica; [2]) [µM]	Ratio IC50 [1]	IC50 (Vero) [µM]	IC50 (Entamoeba histolytica)
CCOC(=O)c1ccc2no[n+]([O-])c2c1	221			
COC(=O)c1ccc2c(c1)[n+]([O-])c(C(=O)c1cccs1)c(C(F)(F)F)[n+]2[O-]	0.35	16.74	5.86	
COC(=O)c1ccc2c(c1)[n+]([O-])c(C(=O)c1ccc3ccccc3c1)c(C(F)(F)F)[n+]2[O-]	5.29			
CCOC(=O)Cc1c(C(=O)OCC)[n+]([O-])c2cc(C(=O)OC)ccc2[n+]1[O-]	1.91			
CCOC(=O)c1ccc2c(c1)[n+]([O-])c(C(=O)OC)c(C)[n+]2[O-]	1.88	>53.19	> 100	
CCOC(=O)c1ccc2c(c1)[n+]([O-])c(C(=O)OCC)c(C)[n+]2[O-]	4.18			
CCOC(=O)c1ccc2c(c1)[n+]([O-])c(C(N)=O)c(C)[n+]2[O-]	1.47	>68.02	> 100	
CCOC(=O)c1ccc2c(c1)[n+]([O-])c(C(=O)c1ccccc1)c(C)[n+]2[O-]	1.93	>51.81	> 100	
CCOC(=O)c1ccc2c(c1)[n+]([O-])c(C(=O)Nc1ccccc1)c(C)[n+]2[O-]				ND(Insoluble)
CCOC(=O)c1ccc2c(c1)[n+]([O-])c(C(=O)OCc1ccccc1)c(C)[n+]2[O-]				ND(Insoluble)
CCOC(=O)c1ccc2c(c1)[n+]([O-])c(C(C)=O)c(C(F)(F)F)[n+]2[O-]	1.98	6.6	13.1	
CCOC(=O)c1ccc2c(c1)[n+]([O-])c(C(=O)CC)c(C(F)(F)F)[n+]2[O-]	18.1			
CCOC(=O)c1ccc2c(c1)[n+]([O-])c(C(=O)c1cccs1)c(C(F)(F)F)[n+]2[O-]	2.5	2.69	6.74	
CCOC(=O)c1ccc2c(c1)[n+]([O-])c(C(=O)c1ccc3ccccc3c1)c(C(F)(F)F)[n+]2[O-]				ND(Insoluble)
CCOC(=O)c1ccc2c(c1)[n+]([O-])c(C(=O)c1ccco1)c(C(F)F)[n+]2[O-]	3.81			
CCOC(=O)c1ccc2c(c1)[n+]([O-])c(C(=O)OCC)c(-c1ccccc1)[n+]2[O-]	7.13			

Compound	IC50 (Entamoeba histolytica; [2]) [µM]	Ratio IC50 [1]	IC50 (Vero) [µM]	IC50 (Entamoeba histolytica)
O=C(O)c1ccc2no[n+]([O-])c2c1				ND(Insoluble)
COC(=O)c1ccc2no[n+]([O-])c2c1	74.5			
COC(=O)c1ccc2c(c1)[n+]([O-])c(C(C)=O)c(C)[n+]2[O-]	1.41	>70.92	> 100	
COC(=O)c1ccc2c(c1)[n+]([O-])c(C(=O)OC)c(C)[n+]2[O-]	4.17			
CCOC(=O)c1c(C)[n+]([O-])c2ccc(C(=O)OC)cc2[n+]1[O-]	1.99	>50.25	> 100	
COC(=O)c1ccc2c(c1)[n+]([O-])c(C(=O)OC(C)(C)C)c(C)[n+]2[O-]				ND(Insoluble)
COC(=O)c1ccc2c(c1)[n+]([O-])c(C(=O)c1ccccc1)c(C)[n+]2[O-]	3.43			
COC(=O)c1ccc2c(c1)[n+]([O-])c(C(=O)Nc1ccccc1)c(C)[n+]2[O-]	4.14			
CCOC(=O)c1c(-c2ccccc2)[n+]([O-])c2ccc(C(=O)OC)cc2[n+]1[O-]	12.2			
COC(=O)c1ccc2c(c1)[n+]([O-])c(C(C)=O)c(C(F)(F)F)[n+]2[O-]	1.53	2.14	3.28	
COC(=O)c1ccc2c(c1)[n+]([O-])c(C(=O)C(C)C)c(C(F)(F)F)[n+]2[O-]	1.88	3.7	6.97	
COC(=O)c1ccc2c(c1)[n+]([O-])c(C(=O)c1ccccc1)c(C(F)(F)F)[n+]2[O-]	6.07			
[O-][n+]1onc2ccccc21 [BENZO[C][1,2,5]OXADIAZOLE 1-OXIDE]	12			
Cc1ncc([N+](=O)[O-])n1CCO [METRONIDAZOLE]	4.5	>22.22	> 100	
CC(=O)Oc1ccccc1C(=O)Nc1ncc([N+](=O)[O-])s1 [NITAZOXANIDE]	3.9	2.75	10.7	
